Assay results reported in ChEMBL document CHEMBL1828588, “Arylamides hybrids of two high-affinity σ2 receptor ligands as tools for the development of PET radiotracers” (Eur J Med Chem, 2011).

How the values were obtained:
[1] = Lipophilicity, log D of the compound at pH 7.4; assay type: physicochemical; details: buffer
Summary of the method: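 LogD calculated for compounds at pH 7.4.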

[2] = target: Sigma non-opioid intracellular receptor 1 (Cavia porcellus, UniProt Q60492); experiment: Displacement of [3H]-pentazocine from sigma 1 receptor in guinea pig brain after 30 mins by radioligand binding assay
Chain of Sigma non-opioid intracellular receptor 1 (Q60492 whole entry): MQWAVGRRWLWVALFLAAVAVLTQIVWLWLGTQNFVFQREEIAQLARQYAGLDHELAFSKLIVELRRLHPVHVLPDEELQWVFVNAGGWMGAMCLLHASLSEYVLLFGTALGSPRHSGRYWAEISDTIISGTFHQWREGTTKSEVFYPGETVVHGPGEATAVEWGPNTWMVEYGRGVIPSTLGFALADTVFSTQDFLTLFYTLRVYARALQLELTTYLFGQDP

[3] = Displacement of [3H]-DTG from sigma 2 receptor in rat liver membrane after 30 mins by radioligand binding assay; assay type: cell membranes
Summary of the method: (§1)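 […] (30 Ci/mmol) radioligand binding per Matsumoto et al. IC50 taken from six to nine drug concentrations, in two or three experiments with duplicate samples. Ki obtained by non-linear curve fitting. Tested as hydrochloride salts.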

[4] = Selectivity ratio of Ki for sigma 1 receptor in guinea pig brain to Ki for sigma 2 receptor in rat liver membrane; assay type: cell membranes
[5] = Inhibition of P-gp in dog MDCK-MDR1 cells by calcein-AM assay; assay type: cell-based, Canis lupus familiaris
Summary of the method: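 MDCK-MDR1 cells overexpressing P-gp, grown in DMEM high glucose with 10% FBS and 2 mM glutamine at 37 °C under 5% CO2. Seeded at 50,000 cells/well and left overnight to confluence. Compound added for 30 min at 37 °C, then calcein-AM (final 2.5 µM in PBS) for 30 min. Wells washed with ice-cold PBS. Fluorescence read at 485/535 nm. EC50 from % increase over untreated basal versus log dose.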

Rattus norvegicus = species on record: Rattus norvegicus; experiment: Displacement of [3H]-DTG from sigma 2 receptor in rat liver membrane at […] after 30 mins by radioligand binding assay; assay type: cell membranes; summary of the method: as §1

Row | SMILES | logD [1] | Ki [2] [nM] | Ki [3] [nM] | Ratio Ki [4] | EC50 [5] [nM] | Activity (Rattus norvegicus) [%]
1 | COc1ccc(C)cc1C(=O)NCCCN1CCN(C2CCCCC2)CC1 | 1.94 | 45.5 | 26.1 | 1.7 | 8600 | 
2 | Cc1ccccc1NC(=N)Nc1ccccc1C [DITOLYLGUANIDINE] |  |  | 26.3 |  |  | 
3 | COc1cc(Br)cc(C(=O)NCCCN2CCN(C3CCCCC3)CC2)c1OC | 2.43 | 25.8 | 21.2 | 1.2 | 2700 | 
4 | COc1cc2c(cc1OC)CN(CCCC1CCCc3c(OC)cccc31)CC2 (stereo not drawn) | 4.33 | 151 |  |  | 1100 | 96
5 | COc1cc2c(cc1OC)CN(CCCNC(=O)c1cc(C)ccc1OC)CC2 | 2.7 | 534 | 2.63 | 203 | 5300 | 
6 | COc1cc2c(cc1OC)CN(CCCNC(=O)c1cc(Br)cc(OC)c1OC)CC2 | 3.22 | 4400 | 12.9 | 341 | 2500 | 
7 | COc1cc2c(cc1OC)CN(CCCNC(=O)C1CCCc3c(OC)cccc31)CC2 (stereo not drawn) | 3.21 | 146 | 21.1 | 7 | 2700 | 
8 | COc1cccc2c1CCCC2CCCN1CCN(C2CCCCC2)CC1 (stereo not drawn) | 3.75 |  | 0.68 |  | 3000 | 
9 | COc1cc2c(cc1OC)CN(CCCN1CCc3ccccc3C1=O)CC2 | 2.25 | 709 | 4.84 | 147 | 12000 | 
10 | O=C1c2ccccc2CCN1CCCN1CCN(C2CCCCC2)CC1 | 1.49 | 24.7 | 26.6 | 1 | 20000 | 
11 | COc1cccc2c1CCCC2C(=O)NCCCN1CCN(C2CCCCC2)CC1 (stereo not drawn) | 2.46 | 35.1 | 16.5 | 2 | 8600 | 
12 | COc1cc2c(cc1OC)CN(CCCCNC(=O)c1cc(C)ccc1OC)CC2 | 2.83 | 2150 | 8.68 | 247 | 1600 | 
13 | COc1cc(Br)c(C(=O)NCCCN2CCN(C3CCCCC3)CC2)cc1OC | 2.11 | 268 | 467 | 0.6 | 45000 | 
14 | COc1cc(Br)c(C(=O)NCCCN2CCc3cc(OC)c(OC)cc3C2)cc1OC | 2.89 | 2570 | 50.9 | 50 | 45000 | 
